Results published in ChEMBL document CHEMBL4610112, “Novel Pyrrolopyridone Bromodomain and Extra-Terminal Motif (BET) Inhibitors Effective in Endocrine-Resistant ER+ Breast Cancer with Acquired Resistance to Fulvestrant and Palbociclib” (J Med Chem, 2020).
The source made the active and inactive calls.

What was measured:
MCF7:CFR [1] = test: Up regulation of RIPK1 gene expression in fulvestrant-resistant human MCF7:CFR cells at 100 nM measured after 24 hrs; format: functional, cell-based
Procedure, shortened: (§1)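 MCF-7:CFR cells (fulvestrant-resistant, kept in 200 nM fulvestrant in phenol red-free stripped RPMI-1640) treated with 100 nM compound or DMSO (0.01%) for 24 h. RNA extracted and RNA-seq performed, expression reported as log2 fold change versus vehicle.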

MCF7:CFR [2] = test: Down regulation of c-MET gene expression in fulvestrant-resistant human MCF7:CFR cells at 100 nM measured after 24 hrs; format: functional, cell-based
Procedure, shortened: (§2)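 MCF-7:CFR cells were treated with compound at 100 nM or DMSO (0.01%) for 24 h. RNA extracted and RNA-seq performed. Output given as log2 fold change versus vehicle.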

MCF7:TAM1 [3] = test: Antitumor activity against human MCF7:TAM1 cells xenografted in ovariectomized athymic Nude-Foxn1 mouse assessed as tumor growth inhibition at 30 mg/kg/day, po administered via gavage for 4 weeks in presence of fulvestrant; format: functional, organism-based
Procedure, shortened: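 MCF-7:Tam1 tumours established in 4–6 week old female ovariectomized athymic nude mice given daily tamoxifen 1.5 mg/mouse. […] Fulvestrant 1 (mg/mouse)/week sc. Tumour volume measured weekly by calipers as length × width² × π/6.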

MCF7:CFR [4] = test: Down regulation of KRT83 gene expression in fulvestrant-resistant human MCF7:CFR cells at 100 nM measured after 24 hrs; format: functional, cell-based; procedure, shortened: as §2
MCF7:CFR [5] = test: Down regulation of ESR1 gene expression in fulvestrant-resistant human MCF7:CFR cells at 100 nM measured after 24 hrs; format: functional, cell-based; procedure, shortened: as §2
MCF7:CFR [6] = test: Down regulation of CLEC3A gene expression in fulvestrant-resistant human MCF7:CFR cells at 100 nM measured after 24 hrs; format: functional, cell-based; procedure, shortened: as §2
MCF7:CFR [7] = test: Down regulation of CCDC170 gene expression in fulvestrant-resistant human MCF7:CFR cells at 100 nM measured after 24 hrs; format: functional, cell-based; procedure, shortened: as §2
Homo sapiens [8] = organism: Homo sapiens; test: Growth inhibition of tamoxifen and palbociclib-resistant human MCF7:CPR cells measured after 5 days by Hoechst 33342 dye based imaging analysis; format: functional
Procedure, shortened: (§3)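 Cells seeded at 2000/well in their maintenance medium, treated once the next day with compound (0.1 nM–10 μM; 0.1% DMSO final). Day 5 Hoechst 33342 staining with imaging count. Survival normalized to DMSO (100%) and JQ1 3 μM (0%). IC50 given as mean ± SEM from at least two passages, each in triplicate.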

Homo sapiens [9] = organism: Homo sapiens; test: Growth inhibition of tamoxifen-resistant human MCF7:5C cells measured after 5 days by Hoechst 33342 dye based imaging analysis; format: functional; procedure, shortened: as §3
MCF7:CFR [10] = test: Down regulation of ZMYND8 gene expression in fulvestrant-resistant human MCF7:CFR cells at 100 nM measured after 24 hrs; format: functional, cell-based; procedure, shortened: as §2
MCF7:CFR [11] = test: Down regulation of BCAS1 gene expression in fulvestrant-resistant human MCF7:CFR cells at 100 nM measured after 24 hrs; format: functional, cell-based; procedure, shortened: as §2
MCF7:CFR [12] = test: Up regulation of APAF1 gene expression in fulvestrant-resistant human MCF7:CFR cells at 100 nM measured after 24 hrs; format: functional, cell-based; procedure, shortened: as §1
Homo sapiens [13] = organism: Homo sapiens; test: Growth inhibition of tamoxifen-sensitive human MCF7:WS8 cells measured after 5 days by Hoechst 33342 dye based imaging analysis; format: functional; procedure, shortened: as §3
MCF7:CFR [14] = test: Down regulation of n-MYC gene expression in fulvestrant-resistant human MCF7:CFR cells at 100 nM measured after 24 hrs; format: functional, cell-based
Procedure, shortened: (§4)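 MCF-7:CFR cells exposed to compound at 100 nM, with DMSO (0.01%) as control, for 24 h. RNA extracted and analysed by RNA-seq. Values are log2-fold changes in gene expression against the vehicle control.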

MCF7:CFR [15] = test: Up regulation of CDKN1B gene expression in fulvestrant-resistant human MCF7:CFR cells at 100 nM measured after 24 hrs; format: functional, cell-based; procedure, shortened: as §4
MCF7:CFR [16] = test: Down regulation of PARP10 gene expression in fulvestrant-resistant human MCF7:CFR cells at 100 nM measured after 24 hrs; format: functional, cell-based; procedure, shortened: as §2
Homo sapiens [17] = organism: Homo sapiens; test: Growth inhibition of human T47D:TDG cells harboring ESR1 D538G mutant measured after 5 days by Hoechst 33342 dye based imaging analysis; format: functional; procedure, shortened: as §3
MCF7:CFR [18] = test: Up regulation of CASP3 gene expression in fulvestrant-resistant human MCF7:CFR cells at 100 nM measured after 24 hrs; format: functional, cell-based; procedure, shortened: as §1
MCF7:TAM1 [19] = test: Growth inhibition of tamoxifen-resistant human MCF7:TAM1 cells measured after 5 days by Hoechst 33342 dye based imaging analysis; format: functional, cell-based; procedure, shortened: as §3
T47D = test: Growth inhibition of tamoxifen-sensitive human T47D cells measured after 5 days by Hoechst 33342 dye based imaging analysis; format: functional, cell-based; procedure, shortened: as §3
MCF7:CFR [20] = test: Up regulation of CASP6 gene expression in fulvestrant-resistant human MCF7:CFR cells at 100 nM measured after 24 hrs; format: functional, cell-based; procedure, shortened: as §1
MCF7:CFR [21] = test: Growth inhibition of fulvestrant-resistant human MCF7:CFR cells at 1 to 30 nM treated for 3 hrs followed by compound washout and measured after 5 days by Hoechst 33342 dye based imaging analysis; format: functional, cell-based
Procedure, shortened: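 MCF-7:CFR cells grown 2 days in phenol red-free RPMI/10% charcoal-dextran FBS, then seeded at 2000 cells/well. Treated next day; medium replaced with normal growth medium after 3 h. On day 5, cells stained with Hoechst 33342 and counted by imaging. Survival normalized to DMSO (100%) and JQ1 3 μM (0%).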

MCF7:CFR [22] = test: Down regulation of IGFBP5 gene expression in fulvestrant-resistant human MCF7:CFR cells at 100 nM measured after 24 hrs; format: functional, cell-based; procedure, shortened: as §2
MCF7:CFR [23] = test: Down regulation of c-MYC gene expression in fulvestrant-resistant human MCF7:CFR cells at 100 nM measured after 24 hrs; format: functional, cell-based; procedure, shortened: as §4
MCF7:CFR [24] = test: Down regulation of IFI44L gene expression in fulvestrant-resistant human MCF7:CFR cells at 100 nM measured after 24 hrs; format: functional, cell-based; procedure, shortened: as §2
MCF7:CFR [25] = test: Down regulation of BCL2L1 gene expression in fulvestrant-resistant human MCF7:CFR cells at 100 nM measured after 24 hrs; format: functional, cell-based; procedure, shortened: as §2
MCF7:CFR [26] = test: Up regulation of CASP9 gene expression in fulvestrant-resistant human MCF7:CFR cells at 100 nM measured after 24 hrs; format: functional, cell-based; procedure, shortened: as §1
MCF7:CFR [27] = test: Down regulation of NUPR1 gene expression in fulvestrant-resistant human MCF7:CFR cells at 100 nM measured after 24 hrs; format: functional, cell-based; procedure, shortened: as §2
MCF7:CFR [28] = test: Down regulation of NRAS gene expression in fulvestrant-resistant human MCF7:CFR cells at 100 nM measured after 24 hrs; format: functional, cell-based; procedure, shortened: as §2
MCF7:CFR [29] = test: Down regulation of BCL2 gene expression in fulvestrant-resistant human MCF7:CFR cells at 100 nM measured after 24 hrs; format: functional, cell-based; procedure, shortened: as §2
MCF7:CFR [30] = test: Down regulation of ERBB3 gene expression in fulvestrant-resistant human MCF7:CFR cells at 100 nM measured after 24 hrs; format: functional, cell-based; procedure, shortened: as §2
MCF7:CFR [31] = test: Down regulation of HIST1H3B gene expression in fulvestrant-resistant human MCF7:CFR cells at 100 nM measured after 24 hrs; format: functional, cell-based; procedure, shortened: as §2
MCF7:CFR [32] = test: Down regulation of cyclin-D gene expression in fulvestrant-resistant human MCF7:CFR cells at 100 nM measured after 24 hrs; format: functional, cell-based; procedure, shortened: as §4

CCS(=O)(=O)Nc1cc(-c2cn(C)c3c(=O)[nH]ccc23)cc2c1ccn2C(C)(c1ccccn1)c1ccccn1
active: Activity (MCF7:CFR [1]) | Activity (MCF7:CFR [2]) | TGI (MCF7:TAM1 [3]) | Activity (MCF7:CFR [4]) | Activity (MCF7:CFR [5]) | Activity (MCF7:CFR [6]) | Activity (MCF7:CFR [7]) | growth inhibition (GI) (Homo sapiens [8]) Dose-dependent effect | growth inhibition (GI) (Homo sapiens [9]) Dose-dependent effect | Activity (MCF7:CFR [10]) | Activity (MCF7:CFR [11]) | Activity (MCF7:CFR [12]) | growth inhibition (GI) (Homo sapiens [13]) Dose-dependent effect | Activity (MCF7:CFR [14]) | Activity (MCF7:CFR [15]) | Activity (MCF7:CFR [16]) | growth inhibition (GI) (Homo sapiens [17]) Dose-dependent effect | Activity (MCF7:CFR [18]) | growth inhibition (GI) (MCF7:TAM1 [19]) Dose-dependent effect | growth inhibition (GI) (T47D) Dose-dependent effect | Activity (MCF7:CFR [20]) | growth inhibition (GI) (MCF7:CFR [21]) | Activity (MCF7:CFR [22]) | Activity (MCF7:CFR [23]) | Activity (MCF7:CFR [24]) | Activity (MCF7:CFR [25]) | Activity (MCF7:CFR [26]) | Activity (MCF7:CFR [27]) | Activity (MCF7:CFR [28]) | Activity (MCF7:CFR [29]) | Activity (MCF7:CFR [30]) | Activity (MCF7:CFR [31]) | Activity (MCF7:CFR [32])
